Experiment: phase I study BOS172738-01: safety and tolerability
Format: in vivo, human
Outline: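 Patients received at least one dose of oral drug given once daily in 28-day cycles. Part A escalated 10–150 mg, by accelerated titration (dose doubling) and then 3+3 Fibonacci steps; part B used 75 mg. AEs were graded by CTCAE v4.03 from first dose to 31 days after last dose. DLTs counted in cycle 1. Missing causality was scored as related and missing grade as grade 3.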

[1] = any causality and grade, overall n = 117
[2] = overall total, n = 117, listed as BOS
[3] = part A, all dose levels, n = 67

Structure (SMILES): COc1cc2cc(-c3ccc(CC(=O)Nc4cc(C(C)(C)C(F)(F)F)no4)cn3)cnc2cc1OC [BOS172738]
- grade ≥3 TEAE of either hypertension or liver enzyme elevations (BOS172738-treated patients): 2%
- Any TEAE (all pooled 75 mg, n = 70): 70 (100) n (%)
- Any TEAE leading to BOS discontinuation (all pooled 75 mg, n = 70): 13 (19) n (%)
- Any TEAE leading to BOS dose interruption (all pooled 75 mg, n = 70): 46 (66) n (%)
- Any TEAE leading to BOS dose reduction (all pooled 75 mg, n = 70): 14 (20) n (%)
- Any TEAE leading to study discontinuation (all pooled 75 mg, n = 70): 9 (13) n (%)
- Any TEAE related to BOS leading to BOS discontinuation (all pooled 75 mg, n = 70): 6 (9) n (%)
- Any TEAE related to BOS leading to study discontinuation (all pooled 75 mg, n = 70): 2 (3) n (%)
- Any TEAE resulting in death (all pooled 75 mg, n = 70): 3 (4) n (%)
- Any TEAE, grade ≥3 (all pooled 75 mg, n = 70): 57 (81) n (%)
- Serious TEAEs related to BOS (all pooled 75 mg, n = 70): 4 (6) n (%)
- Serious TEAEs, any (all pooled 75 mg, n = 70): 35 (50) n (%)
- TEAE related to BOS, CTCAE grade ≥3: Anemia (all pooled 75 mg, n = 70): 4 (6) n (%)
- TEAE related to BOS, CTCAE grade ≥3: Asthenia (all pooled 75 mg, n = 70): 1 (1) n (%)
- TEAE related to BOS, CTCAE grade ≥3: Blood creatinine phosphokinase increased (all pooled 75 mg, n = 70): 14 (20) n (%)
- TEAE related to BOS, CTCAE grade ≥3: Diarrhea (all pooled 75 mg, n = 70): 1 (1) n (%)
- TEAE related to BOS, CTCAE grade ≥3: Hypophosphatemia (all pooled 75 mg, n = 70): 4 (6) n (%)
- TEAE related to BOS, CTCAE grade ≥3: Lymphopenia (all pooled 75 mg, n = 70): 2 (3) n (%)
- TEAE related to BOS, CTCAE grade ≥3: Muscular weakness (all pooled 75 mg, n = 70): 1 (1) n (%)
- TEAE related to BOS, CTCAE grade ≥3: Myositis (all pooled 75 mg, n = 70): 0 n (%)
- TEAE related to BOS, CTCAE grade ≥3: Neutropenia (all pooled 75 mg, n = 70): 2 (3) n (%)
- TEAE related to BOS, CTCAE grade ≥3: Neutrophil count decreased (all pooled 75 mg, n = 70): 9 (13) n (%)
- TEAE related to BOS, any (all pooled 75 mg, n = 70): 57 (81) n (%)
- TEAE related to BOS, grade ≥3 (all pooled 75 mg, n = 70): 34 (49) n (%)
- TEAE: anemia [1]: 46 (39%) n (%)
- TEAE: aspartate aminotransferase increased [1]: 48 (41%) n (%)
- TEAE: blood creatine phosphokinase increased [1]: 72 (62%) n (%)
- TEAE: constipation [1]: 30 (26%) n (%)
- TEAE: diarrhea [1]: 41 (35%) n (%)
- TEAE: dyspnea [1]: 34 (29%) n (%)
- TEAE: facial edema [1]: 31 (26%) n (%)
- TEAE: fatigue [1]: 33 (28%) n (%)
- TEAE: hypophosphatemia [1]: 31 (26%) n (%)
- treatment discontinued due to TEAEs (final data cut-off, 117 patients): 20%
- myositis leading to dose interruption (in total): 6%
- severity of BOS172738-related TEAEs (in vivo): mostly grade 1-2
- TEAE resulting in death: dyspnea (overall): 2%
- patients discontinued from the study due to BOS172738-related TEAEs (overall): 4%
- deaths considered related to BOS172738 (overall n = 117): None
- serious TEAE related to BOS172738: muscular weakness (overall n = 117): 3 (3%) n (%)
- serious TEAE related to BOS172738: myositis (overall n = 117): 2 (2%) n (%)
- serious TEAE: anemia (overall n = 117): 4 (3%) n (%)
- serious TEAE: dyspnea (overall n = 117): 8 (7%) n (%)
- serious TEAE: pneumonia (overall n = 117): 7 (6%) n (%)
- Any TEAE (overall total, n = 117): 117 (100) n (%)
- Any TEAE leading to BOS discontinuation (overall total, n = 117): 30 (26%) n (%)
- Any TEAE leading to BOS dose interruption (overall total, n = 117): 78 (67%) n (%)
- Any TEAE leading to study discontinuation (overall total, n = 117): 18 (15) n (%)
- Any TEAE related to BOS leading to BOS discontinuation (overall total, n = 117): 16 (14%) n (%)
- Any TEAE related to BOS leading to study discontinuation (overall total, n = 117): 5 (4) n (%)
- Any TEAE resulting in death (overall total, n = 117): 11 (9%) n (%)
- Any TEAE, grade ≥3 (overall total, n = 117): 98 (84%) n (%)
- Serious TEAEs related to BOS (overall total, n = 117): 16 (14%) n (%)
- Serious TEAEs, any (overall total, n = 117): 67 (57%) n (%)
- TEAE related to BOS, CTCAE grade ≥3: Anemia (overall total, n = 117): 10 (9%) n (%)
- TEAE related to BOS, CTCAE grade ≥3: Asthenia (overall total, n = 117): 2 (2) n (%)
- TEAE related to BOS, CTCAE grade ≥3: Blood creatinine phosphokinase increased (overall total, n = 117): 29 (25%) n (%)
- TEAE related to BOS, CTCAE grade ≥3: Diarrhea (overall total, n = 117): 3 (3) n (%)
- TEAE related to BOS, CTCAE grade ≥3: Hypophosphatemia (overall total, n = 117): 6 (5) n (%)
- TEAE related to BOS, CTCAE grade ≥3: Lymphopenia (overall total, n = 117): 3 (3) n (%)
- TEAE related to BOS, CTCAE grade ≥3: Muscular weakness (overall total, n = 117): 3 (3) n (%)
- TEAE related to BOS, CTCAE grade ≥3: Myositis (overall total, n = 117): 2 (2) n (%)
- TEAE related to BOS, CTCAE grade ≥3: Neutropenia (overall total, n = 117): 4 (3) n (%)
- TEAE related to BOS, CTCAE grade ≥3: Neutrophil count decreased (overall total, n = 117): 12 (10%) n (%)
- TEAE related to BOS, any (overall total, n = 117): 99 (85%) n (%)
- TEAE related to BOS, grade ≥3 (overall total, n = 117): 63 (54%) n (%)
- Any TEAE leading to BOS discontinuation [2]: 30 (26) n (%)
- Any TEAE leading to BOS dose interruption [2]: 78 (67) n (%)
- Any TEAE leading to BOS dose reduction [2]: 29 (25) n (%)
- Any TEAE related to BOS leading to BOS discontinuation [2]: 16 (14) n (%)
- Any TEAE resulting in death [2]: 11 (9) n (%)
- Any TEAE, grade ≥3 [2]: 98 (84) n (%)
- Serious TEAEs, any [2]: 67 (57) n (%)
- TEAE related to BOS, CTCAE grade ≥3: Anemia [2]: 10 (9) n (%)
- TEAE related to BOS, CTCAE grade ≥3: Blood creatinine phosphokinase increased [2]: 29 (25) n (%)
- TEAE related to BOS, CTCAE grade ≥3: Neutrophil count decreased [2]: 12 (10) n (%)
- TEAE related to BOS, any [2]: 99 (85) n (%)
- TEAE related to BOS, grade ≥3 [2]: 63 (54) n (%)
- DLT event (one patient) (part A, 75 mg cohort): blood creatine phosphokinase increased
- DLT event (one patient) (part A, 100 mg cohort): muscle weakness and blood creatine phosphokinase increased
- DLT event (one patient) (part A, 150 mg cohort): capillary leak syndrome
- maximum tolerated dose (MTD) (part A, 10-150 mg orally once daily): not reached
- patients with dose-limiting toxicities (part A, 10-150 mg orally once daily, cycle 1): three
- Any TEAE [3]: 67 (100) n (%)
- Any TEAE leading to BOS discontinuation [3]: 23 (34) n (%)
- Any TEAE leading to BOS dose interruption [3]: 45 (67) n (%)
- Any TEAE leading to BOS dose reduction [3]: 19 (28) n (%)
- Any TEAE leading to study discontinuation [3]: 11 (16) n (%)
- Any TEAE related to BOS leading to BOS discontinuation [3]: 14 (21) n (%)
- Any TEAE related to BOS leading to study discontinuation [3]: 4 (6) n (%)
- Any TEAE resulting in death [3]: 9 (13) n (%)
- Any TEAE, grade ≥3 [3]: 57 (85) n (%)
- Serious TEAEs related to BOS [3]: 12 (18) n (%)
- Serious TEAEs, any [3]: 39 (58) n (%)
- TEAE related to BOS, CTCAE grade ≥3: Anemia [3]: 7 (10) n (%)
- TEAE related to BOS, CTCAE grade ≥3: Asthenia [3]: 2 (3) n (%)
- TEAE related to BOS, CTCAE grade ≥3: Blood creatinine phosphokinase increased [3]: 19 (28) n (%)
- TEAE related to BOS, CTCAE grade ≥3: Diarrhea [3]: 3 (4) n (%)
- TEAE related to BOS, CTCAE grade ≥3: Hypophosphatemia [3]: 3 (4) n (%)
- TEAE related to BOS, CTCAE grade ≥3: Lymphopenia [3]: 1 (1) n (%)
- TEAE related to BOS, CTCAE grade ≥3: Muscular weakness [3]: 3 (4) n (%)
- TEAE related to BOS, CTCAE grade ≥3: Myositis [3]: 2 (3) n (%)
- TEAE related to BOS, CTCAE grade ≥3: Neutropenia [3]: 4 (6) n (%)
- TEAE related to BOS, CTCAE grade ≥3: Neutrophil count decreased [3]: 5 (7) n (%)

From publication PMC12495087 (ESMO Open, 2025)
